The values that follow come from ChEMBL document CHEMBL2424657, “Identification of the KDM2/7 histone lysine demethylase subfamily inhibitor and its antiproliferative activity” (J Med Chem, 2013).

Experiment [1] deals with T1, Lysine-specific demethylase 4C (Homo sapiens, UniProt Q9H3R0).
T1 sequence (Q9H3R0 whole entry): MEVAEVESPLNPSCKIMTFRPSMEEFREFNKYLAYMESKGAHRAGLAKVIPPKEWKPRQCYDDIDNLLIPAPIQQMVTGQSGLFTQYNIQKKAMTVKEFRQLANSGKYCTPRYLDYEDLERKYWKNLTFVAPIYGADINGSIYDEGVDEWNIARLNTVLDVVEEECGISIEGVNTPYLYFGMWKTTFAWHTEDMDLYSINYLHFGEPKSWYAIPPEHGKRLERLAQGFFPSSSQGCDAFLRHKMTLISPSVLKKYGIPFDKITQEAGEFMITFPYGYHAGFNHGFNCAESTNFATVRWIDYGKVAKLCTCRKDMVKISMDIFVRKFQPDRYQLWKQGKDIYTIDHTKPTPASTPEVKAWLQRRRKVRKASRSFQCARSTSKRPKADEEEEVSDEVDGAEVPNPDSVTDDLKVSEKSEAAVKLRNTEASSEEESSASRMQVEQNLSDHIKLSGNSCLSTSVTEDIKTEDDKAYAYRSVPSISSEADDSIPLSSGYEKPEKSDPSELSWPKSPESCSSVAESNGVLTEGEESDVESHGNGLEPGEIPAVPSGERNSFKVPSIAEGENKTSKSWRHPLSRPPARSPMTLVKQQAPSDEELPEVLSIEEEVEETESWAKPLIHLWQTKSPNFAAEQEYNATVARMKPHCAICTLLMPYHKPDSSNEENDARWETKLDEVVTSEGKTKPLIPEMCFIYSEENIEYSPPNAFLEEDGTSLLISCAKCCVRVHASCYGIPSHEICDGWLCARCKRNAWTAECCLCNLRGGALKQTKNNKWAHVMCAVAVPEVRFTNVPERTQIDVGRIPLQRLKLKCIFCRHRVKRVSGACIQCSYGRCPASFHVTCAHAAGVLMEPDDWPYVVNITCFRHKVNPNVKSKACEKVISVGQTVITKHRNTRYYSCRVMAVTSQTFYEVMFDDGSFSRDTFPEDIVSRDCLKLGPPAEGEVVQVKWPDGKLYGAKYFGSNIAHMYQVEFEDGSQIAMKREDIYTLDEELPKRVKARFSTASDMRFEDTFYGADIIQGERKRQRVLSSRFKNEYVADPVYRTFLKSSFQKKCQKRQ
Put plainly: Inhibition of KDM4C (unknown origin) using H3K9me3 peptide and 2-oxoglutarate as substrate after 1 hr by FDH-coupled assay.

The target in experiment [2] is Lysine-specific demethylase 5A (Homo sapiens, UniProt P29375). Put plainly: Inhibition of KDM5A (unknown origin) using H3K4me3 peptide and 2-oxoglutarate as substrate after 1 hr by FDH-coupled assay. A digest of the protocol: (§1)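 Run as the FDH-coupled KDM4C format, with compounds in DMSO and activity relative to a DMSO control. KDM4A was used at 0.37 mg/mL final with H3K9me3 peptide. KDM5A was used at 0.64 mg/mL final with H3K4me3 peptide. Values are means of two experiments.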
Chain of Lysine-specific demethylase 5A (P29375 whole entry): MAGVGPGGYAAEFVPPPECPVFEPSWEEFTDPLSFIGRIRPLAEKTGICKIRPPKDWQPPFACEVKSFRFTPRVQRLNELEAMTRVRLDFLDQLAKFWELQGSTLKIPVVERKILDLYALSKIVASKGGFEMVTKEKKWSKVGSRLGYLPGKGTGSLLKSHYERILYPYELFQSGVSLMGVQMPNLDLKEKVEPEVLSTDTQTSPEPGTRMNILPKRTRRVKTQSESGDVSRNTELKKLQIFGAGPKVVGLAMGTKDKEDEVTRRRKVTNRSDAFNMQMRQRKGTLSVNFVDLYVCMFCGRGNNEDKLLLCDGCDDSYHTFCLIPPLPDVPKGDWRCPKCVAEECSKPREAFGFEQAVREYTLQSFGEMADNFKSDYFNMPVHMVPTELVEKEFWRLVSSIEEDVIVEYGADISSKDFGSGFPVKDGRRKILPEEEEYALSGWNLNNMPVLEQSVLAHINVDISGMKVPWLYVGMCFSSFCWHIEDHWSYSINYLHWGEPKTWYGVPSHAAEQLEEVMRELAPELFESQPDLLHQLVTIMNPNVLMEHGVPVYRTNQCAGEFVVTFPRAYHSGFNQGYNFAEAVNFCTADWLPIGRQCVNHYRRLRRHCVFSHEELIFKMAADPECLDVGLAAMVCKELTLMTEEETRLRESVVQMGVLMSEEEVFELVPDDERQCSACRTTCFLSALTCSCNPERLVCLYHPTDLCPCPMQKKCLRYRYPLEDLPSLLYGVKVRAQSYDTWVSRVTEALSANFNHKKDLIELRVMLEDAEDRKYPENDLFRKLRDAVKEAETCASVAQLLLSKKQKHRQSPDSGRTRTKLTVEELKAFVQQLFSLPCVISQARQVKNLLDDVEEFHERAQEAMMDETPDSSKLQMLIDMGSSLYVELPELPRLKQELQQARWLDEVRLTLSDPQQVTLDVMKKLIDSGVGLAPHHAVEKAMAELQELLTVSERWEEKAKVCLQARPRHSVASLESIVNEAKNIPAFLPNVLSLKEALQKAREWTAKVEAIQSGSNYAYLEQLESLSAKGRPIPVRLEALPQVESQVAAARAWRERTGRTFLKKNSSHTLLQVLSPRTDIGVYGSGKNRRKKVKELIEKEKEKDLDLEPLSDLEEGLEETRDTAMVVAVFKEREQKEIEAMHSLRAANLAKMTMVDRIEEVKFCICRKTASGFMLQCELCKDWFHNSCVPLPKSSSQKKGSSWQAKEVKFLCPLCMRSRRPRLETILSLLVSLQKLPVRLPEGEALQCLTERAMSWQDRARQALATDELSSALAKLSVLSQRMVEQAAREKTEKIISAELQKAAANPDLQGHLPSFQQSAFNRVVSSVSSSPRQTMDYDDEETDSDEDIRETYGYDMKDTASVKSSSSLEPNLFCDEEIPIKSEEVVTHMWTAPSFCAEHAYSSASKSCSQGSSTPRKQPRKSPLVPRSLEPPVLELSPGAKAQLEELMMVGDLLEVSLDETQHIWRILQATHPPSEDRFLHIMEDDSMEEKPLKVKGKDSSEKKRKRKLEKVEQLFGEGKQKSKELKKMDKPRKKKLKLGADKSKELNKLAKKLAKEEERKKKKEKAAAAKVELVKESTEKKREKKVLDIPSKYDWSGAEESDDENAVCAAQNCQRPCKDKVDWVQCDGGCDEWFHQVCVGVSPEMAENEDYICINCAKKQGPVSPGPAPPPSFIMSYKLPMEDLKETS

In experiment [3] the target is T2, Lysine-specific demethylase 2A (Homo sapiens, UniProt Q9Y2K7).
T2 sequence (Q9Y2K7 whole entry): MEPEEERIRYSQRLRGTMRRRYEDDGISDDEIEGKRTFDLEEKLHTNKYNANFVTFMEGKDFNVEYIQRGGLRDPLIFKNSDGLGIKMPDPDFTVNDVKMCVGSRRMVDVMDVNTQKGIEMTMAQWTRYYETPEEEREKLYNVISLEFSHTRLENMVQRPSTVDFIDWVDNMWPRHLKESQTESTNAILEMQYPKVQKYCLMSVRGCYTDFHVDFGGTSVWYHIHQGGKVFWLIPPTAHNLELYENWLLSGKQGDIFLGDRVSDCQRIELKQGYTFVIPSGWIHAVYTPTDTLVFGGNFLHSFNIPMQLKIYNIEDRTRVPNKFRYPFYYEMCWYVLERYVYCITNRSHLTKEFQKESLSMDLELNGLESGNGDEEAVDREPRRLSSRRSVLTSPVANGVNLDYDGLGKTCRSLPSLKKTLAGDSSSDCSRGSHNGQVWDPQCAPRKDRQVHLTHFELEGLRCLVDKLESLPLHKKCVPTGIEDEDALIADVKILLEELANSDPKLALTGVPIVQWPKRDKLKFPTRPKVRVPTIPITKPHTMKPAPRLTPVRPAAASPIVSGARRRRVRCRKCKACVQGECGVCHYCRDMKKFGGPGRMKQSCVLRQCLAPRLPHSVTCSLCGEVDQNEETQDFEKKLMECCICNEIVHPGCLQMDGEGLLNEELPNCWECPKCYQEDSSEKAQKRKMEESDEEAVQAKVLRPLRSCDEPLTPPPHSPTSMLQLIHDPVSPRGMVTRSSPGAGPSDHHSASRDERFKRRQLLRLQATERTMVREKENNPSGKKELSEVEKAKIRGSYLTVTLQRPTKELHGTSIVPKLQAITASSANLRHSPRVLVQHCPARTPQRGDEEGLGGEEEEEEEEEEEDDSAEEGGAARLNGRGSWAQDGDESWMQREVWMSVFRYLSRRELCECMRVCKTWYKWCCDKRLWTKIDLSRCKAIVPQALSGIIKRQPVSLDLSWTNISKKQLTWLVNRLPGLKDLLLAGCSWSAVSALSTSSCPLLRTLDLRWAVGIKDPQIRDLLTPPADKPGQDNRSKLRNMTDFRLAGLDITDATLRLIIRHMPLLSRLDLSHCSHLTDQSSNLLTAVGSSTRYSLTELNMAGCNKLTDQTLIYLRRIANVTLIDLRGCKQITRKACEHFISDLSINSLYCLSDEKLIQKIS
Put plainly: Inhibition of KDM2A (unknown origin).

Experiment [4] deals with T3, Lysine-specific demethylase 4A (Homo sapiens, UniProt O75164).
T3 sequence (O75164 whole entry): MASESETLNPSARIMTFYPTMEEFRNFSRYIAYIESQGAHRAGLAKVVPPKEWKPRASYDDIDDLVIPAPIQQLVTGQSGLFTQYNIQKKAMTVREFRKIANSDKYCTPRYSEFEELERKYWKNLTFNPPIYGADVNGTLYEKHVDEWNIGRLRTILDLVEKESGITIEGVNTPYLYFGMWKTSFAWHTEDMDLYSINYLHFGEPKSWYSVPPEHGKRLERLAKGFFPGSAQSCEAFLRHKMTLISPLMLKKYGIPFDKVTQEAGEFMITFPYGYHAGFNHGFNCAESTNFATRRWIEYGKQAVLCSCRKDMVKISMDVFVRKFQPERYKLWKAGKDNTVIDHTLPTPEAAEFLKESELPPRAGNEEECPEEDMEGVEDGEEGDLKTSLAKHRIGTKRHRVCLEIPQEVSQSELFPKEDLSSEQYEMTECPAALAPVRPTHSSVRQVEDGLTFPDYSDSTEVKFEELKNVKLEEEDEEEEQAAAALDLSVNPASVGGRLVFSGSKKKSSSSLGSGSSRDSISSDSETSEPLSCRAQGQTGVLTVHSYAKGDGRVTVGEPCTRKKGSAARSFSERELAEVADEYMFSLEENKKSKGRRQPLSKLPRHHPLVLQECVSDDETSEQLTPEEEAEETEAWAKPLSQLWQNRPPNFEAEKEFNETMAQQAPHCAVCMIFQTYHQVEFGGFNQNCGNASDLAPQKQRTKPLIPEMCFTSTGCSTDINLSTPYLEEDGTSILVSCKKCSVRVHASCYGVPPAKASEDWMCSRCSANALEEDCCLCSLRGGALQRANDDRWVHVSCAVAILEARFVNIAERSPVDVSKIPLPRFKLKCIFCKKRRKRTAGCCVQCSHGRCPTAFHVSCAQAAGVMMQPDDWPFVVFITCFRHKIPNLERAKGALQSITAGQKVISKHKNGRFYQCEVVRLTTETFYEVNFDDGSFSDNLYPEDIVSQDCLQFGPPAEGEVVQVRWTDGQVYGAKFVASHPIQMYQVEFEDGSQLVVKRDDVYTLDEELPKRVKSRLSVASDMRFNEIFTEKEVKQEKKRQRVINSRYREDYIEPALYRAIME
The experiment in a line: Inhibition of KDM4A (unknown origin) using H3K9me3 peptide and 2-oxoglutarate as substrate after 1 hr by FDH-coupled assay. A digest of the protocol:
as §1

Experiment [5] concerns the target Histone lysine demethylase PHF8 (Homo sapiens, UniProt Q9UPP1). The experiment in a line: Inhibition of KDM7B (unknown origin) using H3K4me3K9me2 and 2-oxoglutarate as substrate after 1 hr by matrix-assisted laser desorption ionization time of flight mass spectrometry. A digest of the protocol: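 Enzyme (0.5 mg/mL) was reacted with 5 μM H3K4me3K9me2 peptide, 0.5 mM 2-oxoglutarate, 20 μM Fe(II), 20 μM ZnCl2, 0.5 mM ascorbate, 150 mM KCl, glutathione and DTT in 10 mM Tris-HCl pH 8.0 for 1 h at 37 °C. Inhibition was calculated from the remaining H3K9me2, and IC50 was taken as the concentration halving H3K9me2 removal. Values are means of two experiments.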

For experiment [6], the target named is Lysine-specific demethylase 6A (Homo sapiens, UniProt O15550). Put plainly: Inhibition of human recombinant KDM6A after 120 mins.
Chain of Lysine-specific demethylase 6A (O15550 whole entry): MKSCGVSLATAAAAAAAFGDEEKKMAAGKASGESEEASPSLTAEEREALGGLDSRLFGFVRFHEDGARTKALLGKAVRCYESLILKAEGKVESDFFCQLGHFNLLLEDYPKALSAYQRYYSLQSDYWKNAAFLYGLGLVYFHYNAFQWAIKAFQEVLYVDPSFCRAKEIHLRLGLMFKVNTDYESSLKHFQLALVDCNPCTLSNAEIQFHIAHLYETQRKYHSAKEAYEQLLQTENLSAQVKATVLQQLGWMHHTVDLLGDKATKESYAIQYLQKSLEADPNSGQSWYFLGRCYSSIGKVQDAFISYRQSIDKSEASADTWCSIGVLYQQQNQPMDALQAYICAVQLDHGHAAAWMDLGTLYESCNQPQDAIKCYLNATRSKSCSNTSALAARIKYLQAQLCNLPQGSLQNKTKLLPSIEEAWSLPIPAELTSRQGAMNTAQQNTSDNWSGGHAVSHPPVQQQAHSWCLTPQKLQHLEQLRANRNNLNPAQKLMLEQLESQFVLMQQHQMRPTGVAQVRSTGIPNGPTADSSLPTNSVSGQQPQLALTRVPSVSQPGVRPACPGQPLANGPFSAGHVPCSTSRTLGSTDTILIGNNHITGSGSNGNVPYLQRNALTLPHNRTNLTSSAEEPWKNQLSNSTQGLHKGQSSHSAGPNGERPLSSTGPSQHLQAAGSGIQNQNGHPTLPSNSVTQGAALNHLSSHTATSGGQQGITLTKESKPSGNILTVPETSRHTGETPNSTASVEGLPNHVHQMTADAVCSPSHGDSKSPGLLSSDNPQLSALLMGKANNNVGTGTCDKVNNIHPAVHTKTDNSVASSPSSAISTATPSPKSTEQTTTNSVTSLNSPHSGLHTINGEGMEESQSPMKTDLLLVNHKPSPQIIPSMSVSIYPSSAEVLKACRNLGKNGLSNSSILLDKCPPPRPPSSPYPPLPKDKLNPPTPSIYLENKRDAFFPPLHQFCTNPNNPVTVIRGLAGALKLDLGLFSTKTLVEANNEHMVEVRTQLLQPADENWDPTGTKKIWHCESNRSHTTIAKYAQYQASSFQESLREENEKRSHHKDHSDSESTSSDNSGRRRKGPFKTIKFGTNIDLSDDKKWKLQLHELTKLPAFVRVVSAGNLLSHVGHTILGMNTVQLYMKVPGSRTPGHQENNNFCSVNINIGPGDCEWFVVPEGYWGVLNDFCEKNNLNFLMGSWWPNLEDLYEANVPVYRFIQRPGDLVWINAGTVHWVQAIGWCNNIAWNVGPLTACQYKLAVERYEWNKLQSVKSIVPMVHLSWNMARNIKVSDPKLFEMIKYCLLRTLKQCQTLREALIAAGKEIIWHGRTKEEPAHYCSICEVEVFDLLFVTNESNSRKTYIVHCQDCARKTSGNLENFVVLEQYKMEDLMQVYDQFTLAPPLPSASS
A short description of experiment [7]: Growth inhibition of human KYSE-150 cells after 48 hrs by MTT assay. Type of experiment: functional. As to conditions: KYSE-150, 48 h. A digest of the protocol: (§2)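 Cells were seeded at 5000/well in RPMI 1640 with 10% FBS and allowed to attach overnight, then exposed for 48 h at 37 °C in 5% CO2. MTT was added for 3 h, and the dye was solubilized in HCl–2-propanol and read at 560 nm (reference 750 nm).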

For experiment [8], the target named is T4, Lysine-specific demethylase 7A (Homo sapiens, UniProt Q6ZMT4).
T4 sequence (Q6ZMT4 whole entry): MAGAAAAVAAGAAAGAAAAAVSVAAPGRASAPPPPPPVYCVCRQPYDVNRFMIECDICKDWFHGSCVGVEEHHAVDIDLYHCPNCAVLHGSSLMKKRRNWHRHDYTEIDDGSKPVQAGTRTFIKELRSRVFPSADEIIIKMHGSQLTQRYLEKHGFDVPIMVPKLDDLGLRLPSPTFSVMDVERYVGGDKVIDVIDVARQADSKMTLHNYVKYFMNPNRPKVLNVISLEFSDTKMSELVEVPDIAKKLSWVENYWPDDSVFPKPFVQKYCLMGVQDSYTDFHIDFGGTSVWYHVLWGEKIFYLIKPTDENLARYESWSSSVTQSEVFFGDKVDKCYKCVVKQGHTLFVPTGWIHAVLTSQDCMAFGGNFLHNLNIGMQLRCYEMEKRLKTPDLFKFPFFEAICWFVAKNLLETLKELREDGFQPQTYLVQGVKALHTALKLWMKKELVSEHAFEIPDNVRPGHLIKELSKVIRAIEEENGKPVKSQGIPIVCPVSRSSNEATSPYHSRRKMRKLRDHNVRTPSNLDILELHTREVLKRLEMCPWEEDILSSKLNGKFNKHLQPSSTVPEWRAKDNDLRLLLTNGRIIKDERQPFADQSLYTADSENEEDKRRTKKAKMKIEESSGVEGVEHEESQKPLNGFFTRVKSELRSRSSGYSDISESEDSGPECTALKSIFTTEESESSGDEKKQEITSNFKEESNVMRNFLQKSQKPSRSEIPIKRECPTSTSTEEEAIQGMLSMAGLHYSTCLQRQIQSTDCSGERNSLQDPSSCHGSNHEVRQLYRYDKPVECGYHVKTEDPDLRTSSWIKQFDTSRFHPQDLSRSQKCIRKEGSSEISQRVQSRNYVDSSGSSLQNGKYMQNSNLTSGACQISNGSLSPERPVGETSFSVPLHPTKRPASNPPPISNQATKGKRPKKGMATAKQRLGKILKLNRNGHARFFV
Put plainly: Inhibition of KDM7A (unknown origin) using K27me2 peptide as substrate by MALDI assay.

A further experiment has as its system HeLa. Put plainly: Growth inhibition of human HeLa cells after 48 hrs by MTT assay. Type of experiment: functional. A digest of the protocol: as §2

Chain of Histone lysine demethylase PHF8 (Q9UPP1 whole entry): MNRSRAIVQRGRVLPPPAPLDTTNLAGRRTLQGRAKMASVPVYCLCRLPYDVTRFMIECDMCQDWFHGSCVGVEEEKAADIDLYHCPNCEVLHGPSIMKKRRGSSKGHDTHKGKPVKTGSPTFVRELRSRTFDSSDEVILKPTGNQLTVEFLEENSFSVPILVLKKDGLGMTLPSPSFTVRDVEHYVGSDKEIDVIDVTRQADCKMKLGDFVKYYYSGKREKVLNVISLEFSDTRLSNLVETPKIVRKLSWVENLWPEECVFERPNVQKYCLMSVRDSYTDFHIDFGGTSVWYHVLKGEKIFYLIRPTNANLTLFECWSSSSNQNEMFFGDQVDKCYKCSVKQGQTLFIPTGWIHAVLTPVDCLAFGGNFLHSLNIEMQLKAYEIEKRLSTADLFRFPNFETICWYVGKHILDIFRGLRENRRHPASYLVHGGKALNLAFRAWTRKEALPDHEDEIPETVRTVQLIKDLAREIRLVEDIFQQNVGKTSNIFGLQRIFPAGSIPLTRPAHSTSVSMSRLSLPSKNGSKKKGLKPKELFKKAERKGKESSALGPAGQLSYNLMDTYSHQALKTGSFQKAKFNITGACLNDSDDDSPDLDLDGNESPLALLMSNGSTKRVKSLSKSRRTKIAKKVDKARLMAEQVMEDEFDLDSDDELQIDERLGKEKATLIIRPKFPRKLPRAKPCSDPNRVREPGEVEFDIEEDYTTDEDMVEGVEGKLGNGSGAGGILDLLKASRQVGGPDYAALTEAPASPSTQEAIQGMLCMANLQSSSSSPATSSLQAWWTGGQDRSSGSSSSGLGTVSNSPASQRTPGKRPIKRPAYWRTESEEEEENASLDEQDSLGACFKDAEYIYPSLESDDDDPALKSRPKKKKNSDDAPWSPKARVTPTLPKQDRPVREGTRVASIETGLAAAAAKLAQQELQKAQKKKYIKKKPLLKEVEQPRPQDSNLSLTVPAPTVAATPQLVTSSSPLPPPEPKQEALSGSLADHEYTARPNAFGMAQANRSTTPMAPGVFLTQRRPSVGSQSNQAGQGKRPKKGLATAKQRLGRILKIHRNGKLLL

In general, IC50 refers to the concentration needed to halve the response being measured. Regarding `O=C(O)CCN(O)C(=O)CCCCCCCCC1CCCCCC1`, the concentration for half-maximal inhibition (IC50) in experiment [1] is above 120 µM; in experiment [2] it was 55 µM; in experiment [3] it was 15 µM; in experiment [4], 99 µM; in [5] it was 9.1 µM; in experiment [6] it was above 100 µM.
In the case of `O=C(O)CCN(O)C(=O)CCCCCCCCC1CCCC1`, the concentration for half-maximal inhibition (IC50) in experiment [1] was 78 µM; in experiment [2] it was 35 µM; in [3] it was 16 µM; in [4], above 120 µM; in experiment [5], 43 µM; in experiment [6] it was above 100 µM.
For the compound `CC(C)CCCCCCCCC(=O)N(O)CCC(=O)O`, the concentration for half-maximal inhibition (IC50) was 55 µM in experiment [1]; 110 µM in experiment [2]; 8.1 µM in [3]; 92 µM in [4]; 24 µM in [5]; above 100 µM in experiment [6].
For the compound `O=C(O)CCN(O)C(=O)CCCCCCCCC1CCCCC1`, the half-maximal inhibitory concentration (IC50) in [1] is 81 µM; in experiment [2] it was 100 µM; in experiment [3], 8 µM; in [4] it was above 120 µM; in [5] it was 17 µM; in [6] it was above 100 µM.
Usually GI50 stands for the concentration that inhibits growth by half. A low value points to greater sensitivity of the cells. As to `O=C(O)c1ccnc(C(=O)O)c1`, the IC50 in experiment [2] was 100 µM; in [8], 15 µM; in experiment [5] it was above 250 µM. The GI50 (in experiment [7]; with HeLa) was above 240 µM throughout.
On to `COC(=O)CCN(O)C(=O)CCCCCCCCC(C)C`, for which the IC50 in experiment [1] is 110 µM; in experiment [2] it was 210 µM; in [4], above 120 µM; in experiment [5], 150 µM; in experiment [6], above 100 µM.
Regarding `CCCCCCCCCC(=O)N(O)CCC(=O)O`, the IC50 was 32 µM in experiment [1]; 64 µM in [2]; 9.6 µM in [3]; 100 µM in experiment [4]; 14 µM in experiment [5]; above 100 µM in [6].
In the case of `O=C(O)CCN(O)C(=O)CCCCCCCCc1ccccc1`, the IC50 in [1] was 22 µM; in [2], 93 µM; in experiment [3], 2.9 µM; in [4], 65 µM; in [5], 23 µM; in experiment [6], above 100 µM.
